Article PMC8805511 (Bioorganic & medicinal chemistry letters, 2021)
Where two headings read alike, the source gives them in different places. Values belong to the molecule of their own block, whether it stands above or below them.

How the values were obtained:
solubility = type: physicochemical; details: excluded from further study
HeLaC3 cells = assay: total tau; type: cell-based; details: 24 h, Western blot
[1] = mouse liver microsome stability, compound remaining after 30 minutes; type: in vitro ADME; details: unmodified compound remaining after incubation with mouse liver microsomes for 30 minutes at 37 °C
[2] = mouse liver microsome assays; cited from earlier work
[3] = T1/2 in mouse liver microsome assays; type: in vitro ADME; details: liver microsomes
Outline: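 Test compound incubated with mouse liver microsomes at 37 °C. The amount of unmodified compound remaining was measured after 30 min as a single-point stability read. T1/2 (min) was calculated from these incubations. Dextromethorphan served as the positive control.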

tau = details: cited from earlier work

solubility (solubility): poor solubility
Molecule: CCn1c(=O)/c(=C2\Sc3c(Cl)cccc3N2C)s/c1=C\c1ccncc1 [Compound 17]

Percentage at T30min [1]: below the limit of detection
Molecule: CCn1c(=O)/c(=C2\Sc3ccccc3N2C)s/c1=C\c1ccccn1 [YM-08]
half-life [2]: less than three minutes

half-life [3]: ~20 min
Molecule: CCn1c(=O)/c(=C2\Sc3ccc(Cl)cc3N2C)s/c1=C\c1ccccn1 [Compound 6]

half-life [3]: ~20 min
Molecule: CCn1c(=O)/c(=C2\Sc3cccc(Cl)c3N2C)s/c1=C\c1ccccn1 [Compound 5]

solubility (solubility): poor solubility
Molecule: CCn1c(=O)/c(=C2\Sc3cccc(Cl)c3N2C)s/c1=C\c1ccncc1 [Compound 14]

The next lines start with the molecule.

Molecule: CCn1c(=O)/c(=C2\Sc3ccc(Cl)cc3N2C)s/c1=C\c1ccncc1 [Compound 15]
cellular stress (levels of Hsp72 and Hsp90) (HeLaC3 cells): did not activate cellular stress

Molecule: CCn1c(=O)/c(=C2\Sc3cc(Cl)ccc3N2C)s/c1=C\c1ccncc1 [Compound 16]
half-life [3]: ~20 min

Molecule: YM-01
concentration promoting tau degradation (tau): ~ 1 μM
